The nature of data set [1]: Aqueous solubility of the compound at pH 5. As to conditions: aqueous medium. In kind it is physicochemical.
Data set [2] concerns Cryptococcus neoformans. The experiment in a line: Antifungal activity against wild type fluconazole-sensitive Cryptococcus neoformans serotype A H99 at pH 5 measured over 4 days. The data set is classed as functional, organism-based. Particulars: var grubii H99 , 96 h. In outline:
(§1)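 YPD-grown exponential-phase yeasts, hemacytometer-counted, diluted into RPMI buffered to pH 7.0 with 25 mM HEPES (or pH 5.0 with […] for pH comparison) at 2 x 10^3 per well; two-fold series 40 to 0.078 µM, 37 °C, agitated twice daily. A595 followed over 4 days versus DMSO controls; day-3 turbidity fitted by 4-parameter regression for IC50; MIC = growth ≤10% of untreated.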

A short description of data set [3]: Ratio of aqueous solubility at pH 5 to aqueous solubility at pH 7. The data set is classed as physicochemical. As to conditions: buffer.
The nature of data set [4]: Therapeutic index, ratio of IC50 for mouse P388D1 cells to IC50 for wild type Cryptococcus neoformans serotype A H99. Particulars: read-out: Ratio IC50. The data set is classed as toxicity. In short, it runs like this:
(§2)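 Ratio of P388D1 IC50 (72 h resazurin viability, 80 to 0.3 µM) to yeast IC50 from RPMI/HEPES pH 7.0 broth dilution with A595 turbidity and 4-parameter regression.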

In data set [5] the test system is Cryptococcus neoformans. Put plainly: Antifungal activity against wild type fluconazole-sensitive Cryptococcus neoformans serotype A H99 at pH 7 measured over 4 days. In kind it is functional, organism-based. Particulars: var grubii H99 , 96 h. In short, it runs like this: as §1
The next data set relates to P388D1. The experiment in a line: Cytotoxicity against mouse P388D1 cells assessed as reduction in cell viability after 72 hrs by resazurin-based fluorescence assay. As to conditions: P388D1, 72 h. In short, it runs like this: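 P388D1 cells in Ham's F-12 + 10% FBS + 2 mM L-glutamine seeded at 5 x 10^3 per well, adhered overnight, exposed to compounds 80 to 0.3 µM for 72 h. Viability read as resorufin fluorescence (530/590 nm) after 0.1 mM resazurin, pre-saturation time points, versus untreated cells; three biological replicates; IC50 by non-linear regression.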
In general terms: The colour change of resazurin is a common sign of viable cells or microbes.

Data set [6] concerns Histoplasma capsulatum. Put plainly: Antifungal activity against Histoplasma capsulatum G217B ATCC 26032 at pH 7 measured over 5 days. The data set is classed as functional, organism-based. Particulars: G217B ATCC 26032, 120 h. In outline: (§3)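 Yeasts pre-grown in HMM (37 °C, 5% CO2) to exponential phase, counted by hemacytometer, diluted into RPMI buffered with 25 mM HEPES (pH 7.0) or 25 mM MOPS (pH 5.0) at 5 x 10^5 per well; two-fold dilutions 40 to 0.078 µM, 37 °C, agitated twice daily. A595 read over 5 days, normalized to DMSO controls; 4-day data fitted by 4-parameter regression for IC50; MIC = ≤10% growth.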

Data set [7] is described as follows: Aqueous solubility of the compound at pH 7. In kind it is physicochemical. As to conditions: aqueous medium.
Data set [8] is described as follows: Therapeutic index, ratio of IC50 for mouse P388D1 cells to IC50 for Histoplasma capsulatum G217B ATCC 26032. In kind it is toxicity. Particulars: read-out: Ratio IC50. In short, it runs like this:
as §2

The test system of data set [9] is Histoplasma capsulatum. The experiment in a line: Antifungal activity against Histoplasma capsulatum G217B ATCC 26032 at pH 5 measured over 5 days. The data set is classed as functional, organism-based. As to conditions: G217B ATCC 26032, 120 h. In outline:
as §3

For data set [10], the system named is Cryptococcus neoformans. The experiment in a line: Antifungal activity against fluconazole-resistant Cryptococcus neoformans serotype A MRL862 harboring erg11 mutant measured over 4 days. The data set is classed as functional, organism-based. Particulars: MRL862, 96 h. In short, it runs like this:
as §1

The test system of data set [11] is Cryptococcus neoformans. The experiment in a line: Antifungal activity against fluconazole-resistant Cryptococcus neoformans serotype A TES9 harboring erg11 mutant measured over 4 days. In kind it is functional, organism-based. As to conditions: TES9, 96 h. In short, it runs like this:
as §1

Data set [12] has as its system Histoplasma capsulatum. The experiment in a line: Antifungal activity against RFP expressing Histoplasma capsulatum infected in LacZ-expressing mouse P388D1 cells incubated for 6 days measured daily by fluorescence assay. In kind it is functional, organism-based. Particulars: for MIC: 144 h; for IC50: P388D1, 144 h. In outline: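 LacZ-expressing P388D1 macrophages (3x10^4 per well, adhered 3 h) infected with RFP Histoplasma yeasts at MOI 1:2 for 3 h, medium replaced with F-12 + 10% serum, overnight at 37 °C, then compound gradient added for 6 days. RFP fluorescence (530/590 nm) read daily; day-4 values relative to untreated infected cells fitted by non-linear regression; triplicate.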

For data set [13], the system named is Cryptococcus neoformans. The experiment in a line: Antifungal activity against wild-type fluconazole-sensitive Cryptococcus neoformans serotype D B3501 measured over 4 days. In kind it is functional, organism-based. Particulars: B3501, 96 h. In short, it runs like this:
as §1

Results on six compounds are retold here after ChEMBL document CHEMBL4219175, “Synthesis and biological evaluation of aminothiazoles against Histoplasma capsulatum and Cryptococcus neoformans” (Bioorg Med Chem, 2018).

Values after ≈ are worked out from the molar mass of the structure shown.

For the compound `O=C(Nc1ncc(Cc2ccccn2)s1)C1CCCCC1`, the values for the solubility in data set [1] and in data set [7] were 480 µg/mL (≈ 1590 µM) and 340 µg/mL (≈ 1130 µM), respectively. In addition, the IC50 in the data set with Cryptococcus neoformans [2] is 15.6 µM; in the data set with Cryptococcus neoformans [5] it was 7.17 µM; in the data set with P388D1 it was above 40 µM; in the data set with Histoplasma capsulatum [6] it was 18.3 µM; in the data set on Histoplasma capsulatum [9], above 20 µM. Besides, the MIC90 in the data set on Cryptococcus neoformans [2] was above 40 µM; against Cryptococcus neoformans [5], 20 µM (≈ 6.03 µg/mL); in the data set on Histoplasma capsulatum [6], 40 µM (≈ 12.1 µg/mL); in the data set with Histoplasma capsulatum [9] it was above 40 µM. For the same compound, the Ratio in data set [3] was 1.4. Further, the selectivity ratio is above 6 in [4] and above 2 in [8].
Consider `O=C(Nc1ncc(Cc2cccc3ccsc23)s1)C1CCCCC1`, for which the selectivity ratio in data set [4] was above 118; in data set [8], above 200. Also, the IC50 was 0.34 µM in the data set with Cryptococcus neoformans [5]; 200 nM in the data set with Cryptococcus neoformans [10]; above 40 µM in the data set with P388D1; 230 nM with Cryptococcus neoformans [11]; 0.2 µM with Histoplasma capsulatum [6]; 1380 nM in the data set on Histoplasma capsulatum [12]. Further, inhibition in the data set on Cryptococcus neoformans [13] was half-maximal at 270 nM (IC50). In addition, the MIC90 against Cryptococcus neoformans [5] turned out to be 0.63 µM (≈ 0.225 µg/mL); against Cryptococcus neoformans [10], 0.63 µM (≈ 0.225 µg/mL); with Cryptococcus neoformans [11], 0.63 µM (≈ 0.225 µg/mL); in the data set with Histoplasma capsulatum [6], 0.31 µM (≈ 0.111 µg/mL); in the data set with Cryptococcus neoformans [13], 0.63 µM (≈ 0.225 µg/mL). The compound further yielded an MIC against Histoplasma capsulatum [12] of 2.5 µM (≈ 0.891 µg/mL).
As to `O=C(Nc1ncc(Cc2ccncc2)s1)C1CCCCC1`, the solubility in data set [1] came to 1190 µg/mL (≈ 3950 µM); in [7] it was 350 µg/mL (≈ 1160 µM). Also, the IC50 with Cryptococcus neoformans [2], in the data set on Cryptococcus neoformans [5], in the data set with Histoplasma capsulatum [6] and with Histoplasma capsulatum [9] was above 20 µM each time. Moreover, the MIC90 against Cryptococcus neoformans [2] and in the data set with Histoplasma capsulatum [9] was above 40 µM in each case. Also, the Ratio in data set [3] came to 3.4.
`O=C(CCC1CCCCC1)Nc1ncc(Cc2ccncc2)s1`: the solubility in data set [1] was 140 µg/mL (≈ 425 µM); in data set [7], 40 µg/mL (≈ 121 µM). Moreover, the IC50 in the data set on Cryptococcus neoformans [2] is above 20 µM; in the data set with Cryptococcus neoformans [5] it was above 20 µM; with P388D1, above 40 µM; in the data set with Histoplasma capsulatum [6], 7.67 µM; with Histoplasma capsulatum [9] it was 11.1 µM. The figures for the MIC90 with Cryptococcus neoformans [2], with Histoplasma capsulatum [6] and with Histoplasma capsulatum [9] were above 40 µM, 20 µM (≈ 6.59 µg/mL) and 40 µM (≈ 13.2 µg/mL), respectively. Besides, the Ratio in data set [3] is recorded as 3.5. Besides, the selectivity ratio in data set [8] was above 5.
Regarding `O=C(CCC1CCCCC1)Nc1ncc(Cc2ccnc3ccccc23)s1`, the solubility in data set [1] was found to be 5 µg/mL (≈ 13.2 µM); in data set [7], 3 µg/mL (≈ 7.9 µM). Also, the IC50 with Cryptococcus neoformans [2] was above 20 µM; with Cryptococcus neoformans [5], above 20 µM; in the data set with Histoplasma capsulatum [6], above 20 µM; in the data set with Histoplasma capsulatum [9], 15.7 µM. Further, the MIC90 against Cryptococcus neoformans [2] was above 40 µM; with Histoplasma capsulatum [6], above 40 µM; in the data set with Histoplasma capsulatum [9], 40 µM (≈ 15.2 µg/mL). The Ratio in data set [3] was found to be 1.7.
As to `O=C(c1cnc(NC(=O)C2CCCCC2)s1)c1cccc2ccccc12`, the values for the selectivity ratio in data set [4] and in [8] were above 45 and above 211, respectively. Besides, the IC50 with Cryptococcus neoformans [5] was 0.89 µM; with Cryptococcus neoformans [10], 410 nM; in the data set with P388D1, above 40 µM; in the data set on Cryptococcus neoformans [11] it was 470 nM; in the data set with Histoplasma capsulatum [6], 0.19 µM; in the data set on Histoplasma capsulatum [12], 710 nM. The compound further registered an IC50 with Cryptococcus neoformans [13] of 380 nM. For the same compound, the MIC90 stood at 2.5 µM (≈ 0.911 µg/mL) against Cryptococcus neoformans [5]; 1.25 µM (≈ 0.456 µg/mL) against Cryptococcus neoformans [10]; 1.25 µM (≈ 0.456 µg/mL) in the data set on Cryptococcus neoformans [11]; 0.31 µM (≈ 0.113 µg/mL) against Histoplasma capsulatum [6]; 1.25 µM (≈ 0.456 µg/mL) in the data set with Cryptococcus neoformans [13]. The MIC in the data set on Histoplasma capsulatum [12] was 1.25 µM (≈ 0.456 µg/mL).

In general, solubility refers to the concentration that dissolves in the medium under given conditions. Low readings indicate a poorly soluble substance, high ones a readily soluble substance. By IC50 is commonly meant the point on the concentration scale where inhibition reaches its midpoint. One may read the MIC90 as an inhibitory concentration at the 90% level, which refers to growth in some studies and to a panel of isolates in others. Lower therefore signals greater potency. In general, MIC refers to the smallest concentration in the dilution series that meets the test's criterion for growth inhibition. Lower therefore signals greater potency.
